Measured values of several laboratories.
Protocols differ between the studies behind these lines.
FOLH1: Glutamate carboxypeptidase 2 (FOLH1, Homo sapiens, UniProt Q04609)
PIK3CB: Phosphatidylinositol 4,5-bisphosphate 3-kinase catalytic subunit beta isoform (PIK3CB, Homo sapiens, UniProt P42338)
PIK3CA: Phosphatidylinositol 4,5-bisphosphate 3-kinase catalytic subunit alpha isoform (PIK3CA, Homo sapiens, UniProt P42336)

Compound	target	observed	action	method	endpoint	value
CC[C@H](C)[C@H](NC(=O)[C@H](Cc1nc2ccccc2s1)NC(=O)CCC(=O)O)C(=O)N[C@H]1CCc2cccc3c2N(C1=O)[C@H](C(=O)NCc1cn[nH]n1)C3	Granzyme B (GZMB, Homo sapiens, UniProt P10144)	enzyme activity	inhibitor	fluorescence	Ki	37.8 nM
O=C(O)CC[C@H](NC(=O)N[C@@H](CCCCNC(=O)CCCCCCC(=O)NCCCC[C@@H](NC(=O)[C@H](CCC(=O)O)NC(=O)[C@H](CCC(=O)O)NC(=O)CCC(=O)NCCCN1CC[S][Tc]2(=[O])[S]CC[N]2CC1)C(=O)O)C(=O)O)C(=O)O (some centres unmarked)	FOLH1	binding	–	radioligand	Kd	6.8 nM
COc1cc(N=C2C(=O)N(Cc3ccccc3)c3ccccc32)cc(OC)c1	PIK3CB	enzyme activity	inhibitor	ADP detection	IC50	38 nM
CC1(C)CN(CCCCC(=O)N[C@H](Cc2ccccc2)C(=O)N[C@H](Cc2ccccc2)C(=O)N[C@@H](CCCCNC(=O)CCCCCCC(=O)NCCCC[C@H](NC(=O)N[C@@H](CCC(=O)O)C(=O)O)C(=O)O)C(=O)O)CC[N]2CC(C)(C)[S][Tc]2(=[O])[S]1 (some centres unmarked)	FOLH1	binding	–	radioligand	Kd	15.5 nM
O=C1Nc2ccccc2/C1=N/c1ccccc1Br	PIK3CB	enzyme activity	inhibitor	ADP detection	IC50	524 nM
COc1nc(-c2cccc(-c3ccccc3)c2C)ccc1CNCCNC(=O)CCCCCCCCCCC(=O)N1CCN(CCNC(=O)c2cc3c(=O)n4cccc(C)c4nc3n(CCc3cccs3)c2=N)CC1	Speckle-type POZ protein (SPOP, Homo sapiens, UniProt O43791)	binding	–	BLI	Kd	2640 nM
O.O=C([O-])CN(CCN(CC(=O)[O-])Cc1cc(CCC(=O)O)ccc1O)Cc1cc(CCC(=O)NCCCCCC(=O)NCCCC[C@H](NC(=O)N[C@@H](CCC(=O)O)C(=O)O)C(=O)O)ccc1[O-].[Ga+3]	FOLH1	binding	–	radioligand	Kd	11.6 nM
C=CCN1C(=O)C(=Nc2cccc(C)c2)c2ccccc21	PIK3CA	enzyme activity	inhibitor	ADP detection	IC50	205 nM
CN(C)C(=O)c1cc2cnc(Nc3cccc4c(=O)cc(N5CCOCC5)oc34)nc2n1C1CCCC1	PIK3CA	enzyme activity	inhibitor	radiometric	IC50	> 10000 nM
OC[C@H]1O[C@H](O[C@]2(CCl)O[C@H](CCl)[C@@H](O)[C@@H]2O)[C@H](O)[C@@H](O)[C@H]1Cl	T1R2/T1R3 (Homo sapiens, UniProt Q7RTX0+Q8TE23)	calcium signal	agonist	–	EC50	232000 nM
CN1CCN(c2cc(=O)c3ccc(Nc4ncc5cc(C(=O)N(C)C)n(C6CCCC6)c5n4)cc3o2)CC1	PIK3CA	enzyme activity	inhibitor	radiometric	IC50	> 10000 nM
CCCCC(=O)Nc1ccc(-c2ccc3ncn(CCC)c(=O)c3c2)cn1	Phosphatidylinositol 5-phosphate 4-kinase type-2 beta (PIP4K2B, Homo sapiens, UniProt P78356)	binding	–	competition with immobilised ligand	Kd	> 20000 nM
O=C1C(=Nc2ccc(Cl)cc2Br)c2ccccc2N1Cc1ccc(Br)cc1	PIK3CA	enzyme activity	inhibitor	ADP detection	IC50	43.4 nM
CN(C)C(=O)c1cc2cnc(Nc3ccc4c(=O)cc(N5CCOCC5)oc4c3)nc2n1C1CCCC1	PIK3CA	enzyme activity	inhibitor	radiometric	IC50	32.5 nM
